# Reference: ChEMBL document CHEMBL1125675, “Synthesis and in vitro biological activity of new deaza analogues of folic acid, aminopterin, and methotrexate with an L-ornithine side chain” (J Med Chem, 1991)
# pIC50: −log10 of the molar value.
# Key:
# L1210 = test: Inhibitory activity against growth of L1210 murine leukemic cells; format: functional, cell-based; conditions: Mus musculus
# In short: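 Growth inhibition was measured by an adapted tetrazolium salt method after 48-h exposure. Cells were grown in RPMI 1640 with 10% fetal bovine serum plus antibiotics. Results are expressed as IC50.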
# Dihydrofolate reductase = molecular target: T1, Dihydrofolate reductase (Homo sapiens, UniProt P00374); test: Inhibition of dihydrofolate reductase(DHFR) enzyme from human leukemic lymphoblasts.
# T1 sequence (P00374 whole entry): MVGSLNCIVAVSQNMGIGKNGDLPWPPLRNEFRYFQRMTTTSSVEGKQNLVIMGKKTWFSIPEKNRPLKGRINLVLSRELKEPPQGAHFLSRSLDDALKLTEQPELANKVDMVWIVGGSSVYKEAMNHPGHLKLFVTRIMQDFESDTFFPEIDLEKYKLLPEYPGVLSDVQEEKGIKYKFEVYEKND
# In short: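 Spectrophotometric read-out at 340 nm. Enzyme was DHFR purified from human leukemic lymphoblasts (WI-L2/M4).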
# [1] = Inhibitory activity against growth of WI-L2 human leukemic cells; conditions: WIL2
Structure (SMILES),pIC50 (L1210),pIC50 (Dihydrofolate reductase),pIC50 [1]
NCCCC(NC(=O)c1ccc(NCc2cnc3nc(N)nc(O)c3c2)cc1)C(=O)O (centres undefined),< 5.30,,
NCCCC(NC(=O)c1ccc(NCc2ccc3nc(N)nc(O)c3c2)cc1)C(=O)O (centres undefined),< 5.30,6.12,
CN(Cc1cnc2nc(N)nc(N)c2n1)c1ccc(C(=O)NC(CCCN)C(=O)O)cc1 (centres undefined),,6.80,
NCCCC(NC(=O)c1ccc(NCc2cnc3nc(N)nc(N)c3n2)cc1)C(=O)O (centres undefined),,,5.59
NCCCC(NC(=O)c1ccc(NCc2cnc3nc(N)nc(N)c3c2)cc1)C(=O)O (centres undefined),5.85,7.57,6.07

# Now from value to molecule:
pIC50 (L1210),pIC50 (Dihydrofolate reductase),pIC50 [1],Structure (SMILES)
6.18,,,NCCCC(NC(=O)c1ccc(NCc2ccc3nc(N)nc(N)c3n2)cc1)C(=O)O (centres undefined)
5.96,7.30,5.37,CN(Cc1cnc2nc(N)nc(N)c2n1)c1ccc(C(=O)NC(CCCNCC(=O)O)C(=O)O)cc1 (centres undefined)
6.55,,6.74,NCCCC(NC(=O)c1ccc(NCc2ccc3nc(N)nc(N)c3c2)cc1)C(=O)O (centres undefined)
